In ChEMBL document CHEMBL1157674, “Nanomolar affinity, iminosugar-based chemical probes for specific labeling of lysosomal glucocerebrosidase” (Bioorg Med Chem, 2010):
Activity calls are given as the source filed them. The rule behind the calls is not given here.

Columns and labels:
Prunus dulcis [1] = experiment: Binding affinity to almond beta-glucosidase expressed in Escherichia coli BL21 (DE3) at 100 uM by fluorescence assay
How it was run: (§1)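 E. coli BL21(DE3) lysate (1 mg/mL protein by BCA) spiked with varying amounts of almond β-glucosidase. Probe added as 4 or 10 µL of a 1 mM stock in 100 µL, in HEPES/NaCl pH 7.4. Photolabeling at 366 nm, 30 min, 4 °C, then fluorescein-N3 click. SDS–PAGE with fluorescence scan and silver stain.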

[2] = molecular target: T1, Lysosomal acid glucosylceramidase (Homo sapiens) (UniProt P04062); experiment: Displacement of deoxynojirimycin from human GBA at 5 uM by fluorescence assay
T1 sequence (whole entry): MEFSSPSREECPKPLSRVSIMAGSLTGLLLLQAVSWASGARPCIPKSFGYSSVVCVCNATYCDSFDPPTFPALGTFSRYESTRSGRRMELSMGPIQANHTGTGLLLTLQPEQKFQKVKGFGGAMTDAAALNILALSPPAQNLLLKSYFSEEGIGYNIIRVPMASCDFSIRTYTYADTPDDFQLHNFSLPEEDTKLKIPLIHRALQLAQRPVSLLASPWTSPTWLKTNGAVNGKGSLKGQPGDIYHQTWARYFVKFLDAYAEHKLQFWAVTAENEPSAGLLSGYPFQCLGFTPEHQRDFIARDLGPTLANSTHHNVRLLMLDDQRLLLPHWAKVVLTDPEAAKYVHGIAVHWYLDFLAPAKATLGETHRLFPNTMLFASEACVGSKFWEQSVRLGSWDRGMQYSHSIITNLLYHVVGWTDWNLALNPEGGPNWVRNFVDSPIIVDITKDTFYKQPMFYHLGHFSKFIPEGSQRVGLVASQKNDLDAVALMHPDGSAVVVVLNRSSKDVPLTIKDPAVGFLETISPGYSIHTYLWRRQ
How it was run: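 Competition labeling: Ceredase with probe plus 0, 0.5, 5 or 25 µL of 1 mM deoxynojirimycin stock in 50 µL, 50 mM HEPES pH 6.1. UV irradiation at 366 nm for 30 min at 4 °C, then fluorescein-N3 click and SDS–PAGE fluorescence read-out.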

[3] = molecular target: T1, Lysosomal acid glucosylceramidase (Homo sapiens); experiment: Binding affinity to human GBA at 0.1 uM by fluorescence assay
How it was run: (§2)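 Ceredase (human placental GBA) photolabeled in 50 µL with probe at 10, 5, 3, 1, 0.5 or 0.1 µM in 50 mM HEPES pH 6.1. UV 366 nm, 30 min, 4 °C. Then CuSO4/TCEP click with fluorescein-N3 for 16 h at 4 °C, denaturation at 95 °C, SDS–PAGE and fluorescence scanning.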

Prunus dulcis [4] = experiment: Binding affinity to almond beta-glucosidase expressed in Escherichia coli BL21 (DE3) at 40 uM by fluorescence assay; how it was run: as §1
[5] = Displacement of PNPG from almond beta-glucosidase by UV spectroscopy; set-up: species or system Prunus dulcis
How it was run: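 Almond β-glucosidase with p-nitrophenyl β-D-glucopyranoside (0.2–5 mM) in 0.1 M acetate buffer pH 5.0, 150 µL wells. After 15 min at 37 °C, p-nitrophenol read at 405 nm. Ki derived by varying both inhibitor and substrate concentrations.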

[6] = molecular target: T1, Lysosomal acid glucosylceramidase (Homo sapiens); experiment: Binding affinity to human GBA at 10 uM by fluorescence assay; how it was run: as §2
Prunus dulcis [7] = experiment: Binding affinity to almond beta-glucosidase at 40 uM after 30 mins by fluorescence assay
How it was run: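 Almond β-glucosidase from a 1 mg/mL stock, with probe added from a 1 mM stock in 5% DMSO/water, in 50 mM HEPES, 150 mM NaCl, pH 7.4. UV irradiation at 366 nm for 30 min at 4 °C; a non-irradiated control was kept dark. Then CuSO4/TCEP click with fluorescein-N3 for 1 h at rt. SDS–PAGE, fluorescence scan, then silver stain.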

[8] = Inhibition of Agrobacterium sp. beta-glucosidase
[9] = molecular target: T2, Lysosomal acid glucosylceramidase (Homo sapiens, UniProt P04062); experiment: Displacement of 4-methylumbelliferyl from human GBA by fluorimetry
T2 sequence (P04062 whole entry): T1 sequence (whole entry)

Beta-glucosidase = molecular target: T3, Beta-glucosidase (Homo sapiens, UniProt Q9HCG7); experiment: Displacement of 4-methylumbelliferyl from non-lysosomal GBA2 by fluorimetry
T3 sequence (Q9HCG7 whole entry): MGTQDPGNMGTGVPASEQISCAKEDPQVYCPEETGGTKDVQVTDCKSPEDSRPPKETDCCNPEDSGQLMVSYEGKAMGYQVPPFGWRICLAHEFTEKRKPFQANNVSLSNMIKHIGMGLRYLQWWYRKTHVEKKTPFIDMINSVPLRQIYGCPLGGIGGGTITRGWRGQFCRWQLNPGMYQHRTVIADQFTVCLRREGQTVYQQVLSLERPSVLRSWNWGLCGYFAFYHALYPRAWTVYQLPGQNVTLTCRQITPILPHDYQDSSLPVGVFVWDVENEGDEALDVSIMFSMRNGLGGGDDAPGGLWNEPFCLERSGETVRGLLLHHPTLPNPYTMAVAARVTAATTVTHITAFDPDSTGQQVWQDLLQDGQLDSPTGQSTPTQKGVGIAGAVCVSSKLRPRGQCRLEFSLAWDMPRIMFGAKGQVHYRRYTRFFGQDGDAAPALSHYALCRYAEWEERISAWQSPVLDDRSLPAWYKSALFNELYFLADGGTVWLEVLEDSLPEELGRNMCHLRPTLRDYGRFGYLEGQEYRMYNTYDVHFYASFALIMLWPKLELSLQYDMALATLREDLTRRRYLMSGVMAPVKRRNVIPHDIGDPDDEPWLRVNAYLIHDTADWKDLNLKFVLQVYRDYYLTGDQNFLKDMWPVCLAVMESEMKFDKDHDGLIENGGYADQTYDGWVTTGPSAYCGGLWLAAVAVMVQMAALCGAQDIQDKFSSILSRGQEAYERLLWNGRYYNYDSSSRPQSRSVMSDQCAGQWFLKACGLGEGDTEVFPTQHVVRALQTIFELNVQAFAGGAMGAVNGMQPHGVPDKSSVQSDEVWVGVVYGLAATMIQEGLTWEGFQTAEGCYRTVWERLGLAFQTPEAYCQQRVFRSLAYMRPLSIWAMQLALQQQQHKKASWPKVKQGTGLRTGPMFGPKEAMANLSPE

[10] = molecular target: T1, Lysosomal acid glucosylceramidase (Homo sapiens); experiment: Binding affinity to human GBA at 0.1 to 10 uM by fluorescence assay; how it was run: as §2
[11] = molecular target: T1, Lysosomal acid glucosylceramidase (Homo sapiens); experiment: Binding affinity to GBA in human HeLa cell extract at 3 uM by fluorescence assay; type: cell-free
How it was run: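 300 ng Ceredase with increasing HeLa cell lysate (0.5 mg/mL stock; 0–40 µL) in 50 mM HEPES pH 6.1 with probe. UV 366 nm, 30 min, 4 °C. Then fluorescein-N3 click, SDS–PAGE, fluorescence scan and silver stain. Lysate prepared from 2.5×10^5 PBS-washed cells by detergent extraction; protein measured by BCA.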

SMILES | Activity (Prunus dulcis [1]) | Activity [2] | Activity [3] | Ki [5] [µM] | Activity [6] | IC50 [9] [µM] | IC50 (Beta-glucosidase) [µM] | also measured
CN(C)c1cccc2c(S(=O)(=O)NC[C@H]3N[C@H](CO)[C@@H](O)[C@@H]3O)cccc12 |  |  |  |  |  |  |  | Ki [8]: 0.002 µM
C#CCOc1ccc(C(=O)c2ccc(C(=O)NCCCN3C[C@H](O)[C@@H](O)[C@H](O)[C@H]3CO)cc2)cc1 |  | Active | inactive | 1.3 | Active | 0.35 | 0.02 | Activity [11]: Active
OC[C@H]1NC[C@H](O)[C@@H](O)[C@@H]1O [DUVOGLUSTAT] |  |  |  | 167 |  |  |  | 

More lines, main results first:

Activity (Prunus dulcis [1]) | Activity [2] | Activity [3] | Ki [5] [µM] | Activity [6] | IC50 [9] [µM] | IC50 (Beta-glucosidase) [µM] | SMILES | also measured
Active |  |  |  |  |  |  | C#CCOc1ccc(C(=O)c2ccc(O)cc2)cc1 | 
Active | Active | inactive | 588 | Active |  |  | C#CCOc1ccc(C(=O)c2ccc(O[C@@H]3O[C@H](CO)[C@@H](O)[C@H](O)[C@H]3O)cc2)cc1 | Activity (Prunus dulcis [4]): Active; Activity (Prunus dulcis [7]): Active
 | Active |  | 6.4 |  | 1.65 | 0.075 | C#CCOc1ccc(C(=O)CCC(=O)NCCCN2C[C@H](O)[C@@H](O)[C@H](O)[C@H]2CO)cc1 | Activity [10]: inactive
